Assay results as given in ChEMBL document CHEMBL1134719, “Design, synthesis and stability of N-acyloxymethyl- and N-aminocarbonyloxymethyl-2-azetidinones as human leukocyte elastase inhibitors” (Bioorg Med Chem Lett, 2001).
Active and inactive are the calls of the source. No cut-off for these calls is given here.

How the values were obtained:
[1] = Half-life in pH 7.4 phosphate buffer at 37 degree C; type: ADME
[2] = biological target: T1, Neutrophil elastase (Homo sapiens) (UniProt P08246); experiment: (§1) Second-order rate constant for the inhibition of human leukocyte elastase
T1 sequence (whole entry): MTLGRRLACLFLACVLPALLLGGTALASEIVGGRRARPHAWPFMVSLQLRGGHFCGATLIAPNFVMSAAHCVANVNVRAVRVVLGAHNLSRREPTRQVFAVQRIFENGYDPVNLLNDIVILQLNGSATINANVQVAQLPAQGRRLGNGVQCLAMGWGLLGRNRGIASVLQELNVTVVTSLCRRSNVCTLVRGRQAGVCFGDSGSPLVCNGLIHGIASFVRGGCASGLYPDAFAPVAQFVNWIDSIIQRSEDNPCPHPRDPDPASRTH
In short: (§2)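 Pre-incubation (Kitz–Wilson) kinetics at 25 °C. Enzyme and inhibitor were incubated, and aliquots were withdrawn at several time intervals into a cuvette holding substrate in HEPES buffer. After 30 s, the absorbance change was followed for 60 s.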

[3] = biological target: T2, Chymotrypsin-like elastase family member 2A (Sus scrofa) (UniProt P08419); experiment: Second-order rate constant for the inhibition of PPE (pancreatic porcine elastase); NI=no inhibition
T2 sequence (whole entry): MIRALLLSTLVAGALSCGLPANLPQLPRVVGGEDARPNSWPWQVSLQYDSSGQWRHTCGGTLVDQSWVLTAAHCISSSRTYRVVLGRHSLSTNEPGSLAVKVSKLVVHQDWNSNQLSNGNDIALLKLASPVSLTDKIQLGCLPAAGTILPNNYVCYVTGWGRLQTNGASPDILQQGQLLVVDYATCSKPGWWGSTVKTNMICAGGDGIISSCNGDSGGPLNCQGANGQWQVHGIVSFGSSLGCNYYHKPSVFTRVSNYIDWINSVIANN
In short: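 Porcine pancreatic elastase was assayed at 25 °C with an inhibitor-to-enzyme ratio [I]/[E] of 200, giving the second-order constant k_obs/[I].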

[4] = biological target: T1, Neutrophil elastase (Homo sapiens); experiment: Second-order rate constant for the inhibition of human leukocyte elastase;NI=no inhibition; in short: as §2
Neutrophil elastase = biological target: T3, Neutrophil elastase (Homo sapiens, UniProt P08246); experiment: as §1; in short: as §2
T3 sequence (P08246 whole entry): T1 sequence (whole entry)

[5] = biological target: T1, Neutrophil elastase (Homo sapiens); experiment: Second-order rate constant for the inhibition of HLE (human leukocyte elastase); in short: as §2

half-life [1] [days] | second-order inhibition rate constant [2] [M⁻¹ s⁻¹] | k obs / 1 [3] | SMILES | other results
13.2 | 52.8 | inactive | CCC1(CC)C(=O)N(COC(=O)c2ccccc2)C1Sc1nc2ccccc2o1 (centres undefined) | –
– | 32.3 | – | CCC1(CC)C(=O)N(COC(=O)NS(=O)(=O)c2ccc(C)cc2)C1S(=O)(=O)c1ccccc1 (centres undefined) | –
– | 43.2 | inactive | O=C(OCN1C(=O)CC1Sc1nc2ccccc2o1)c1ccccc1 (centres undefined) | –
– | 60.9 | inactive | CCC1(CC)C(=O)N(COC(=O)Nc2ccc(C)cc2)C1S(=O)(=O)c1ccccc1 (centres undefined) | –
– | 19000 | – | CO[C@H]1C(=O)N2C(C(=O)O)=C(COC(C)=O)CS(=O)(=O)C12 (some centres undefined) | –
> 208 | 100 | inactive | CCC1(CC)C(=O)N(COC(=O)Nc2ccc(OC)cc2)C1S(=O)(=O)c1ccccc1 (centres undefined) | –
– | – | – | CCC1(CC)C(=O)N(CO)C1S(=O)(=O)c1ccccc1 (centres undefined) | k obs / 1 [4]: inactive
– | 41.9 | inactive | CCC1(CC)C(=O)N(COC(=O)Nc2ccccc2)C1S(=O)(=O)c1ccccc1 (centres undefined) | –
125 | 67.5 | inactive | CCC1(CC)C(=O)N(COC(=O)c2ccccc2)C1S(=O)(=O)c1ccccc1 (centres undefined) | –
0.792 | – | – | CO[C@H]1C(=O)N2C(C(=O)O)=C(CF)CS(=O)(=O)C12 (some centres undefined) | IC50 (Neutrophil elastase): 110 µM
– | – | – | O=C1CCN1CO | k obs / 1 [4]: inactive
– | – | – | O=C(OCN1C(=O)CC1Sc1ccccc1)c1ccccc1 (centres undefined) | k obs / 1 [4]: inactive
0.0542 | – | inactive | O=C(OCN1CCC1=O)c1ccccc1 | k obs / 1 [5]: 35.5 M⁻¹ s⁻¹
40.8 | 18.7 | inactive | O=C(OCN1C(=O)CC1S(=O)(=O)c1ccccc1)c1ccccc1 (centres undefined) | –
– | 2.2 | – | CCC1(CC)C(=O)N(COC(=O)c2ccccc2)C1Sc1ccccc1 (centres undefined) | –
